In test [1] the test system is Mycobacterium tuberculosis. Put plainly: Antimycobacterial activity against isoniazid-resistant Mycobacterium tuberculosis after 3 to 28 days by twofold dilution method. It counts as functional. In short, it runs like this: (§1)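 Twofold agar dilution in Middlebrook 7H11 with 10% OADC; plates held at 37 °C for 3 or 28 days. MIC is the lowest concentration giving complete inhibition of visible mycobacterial growth. Rifampin, streptomycin and BM521 served as references.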

For test [2], the system named is Mycobacterium tuberculosis. Put plainly: Antimycobacterial activity against rifampin-resistant Mycobacterium tuberculosis after 3 to 28 days by twofold dilution method. It counts as functional. In short, it runs like this: as §1

Molecules are shown by their SMILES. In brackets after ≈: the same amount, converted by molar mass.

A word on the MIC: it is the lowest concentration found to suppress growth. Read a low MIC as greater potency. For `CSc1ccc(-c2cc(CN3CCSCC3)c(C)n2-c2ccc(F)cc2)cc1`, the MIC in test [1] was > 16 µg/mL; in test [2] it was 0.25 µg/mL (≈ 0.606 µM).

As to `Cc1ccc(-c2cc(CN3CCSCC3)c(C)n2-c2ccc(F)cc2)cc1`, the MIC in test [1] was 32 µg/mL (≈ 84.1 µM); in test [2] it was 0.5 µg/mL (≈ 1.31 µM).

On to `CO[C@H]1/C=C/O[C@@]2(C)Oc3c(C)c(O)c4c(O)c(c(/C=N/N5CCN(C)CC5)c(O)c4c3C2=O)NC(=O)/C(C)=C\C=C\[C@H](C)[C@H](O)[C@@H](C)[C@@H](O)[C@@H](C)[C@H](OC(C)=O)[C@@H]1C` [RIFAMPIN], for which the values for the MIC in test [1] and in test [2] were 0.8 µg/mL (≈ 0.972 µM) and > 64 µg/mL, respectively.

As for `CN[C@@H]1[C@H](O[C@H]2[C@H](O[C@H]3[C@H](O)[C@@H](O)[C@H](N=C(N)N)[C@@H](O)[C@@H]3N=C(N)N)O[C@@H](C)[C@]2(O)C=O)O[C@@H](CO)[C@H](O)[C@H]1O` [STREPTOMYCIN], the MIC in test [1] and in test [2] was 0.5 µg/mL (≈ 0.86 µM) in each case.
